ChEMBL document CHEMBL3286371, “wALADin benzimidazoles differentially modulate the function of porphobilinogen synthase orthologs” (J Med Chem, 2014)
Active and inactive are the calls of the source. The calls are words filed in the database; no cut-off is given here.

Key:
[1] = target: Delta-aminolevulinic acid dehydratase (Pseudomonas aeruginosa (strain ATCC 15692 / PAO1 / 1C / PRS 101 / LMG12228)) (UniProt Q59643); assay: Inhibition of Pseudomonas aeruginosa PAO1 recombinant PBGS using 0.2 mM 5-ALA as substrate at 50 to 200 uM at pH 7.5 in presence of KCl by buffer scan assay
Sequence of Delta-aminolevulinic acid dehydratase (Pseudomonas aeruginosa (strain ATCC 15692 / PAO1 / 1C / PRS 101 / LMG12228)) (Q59643 whole entry): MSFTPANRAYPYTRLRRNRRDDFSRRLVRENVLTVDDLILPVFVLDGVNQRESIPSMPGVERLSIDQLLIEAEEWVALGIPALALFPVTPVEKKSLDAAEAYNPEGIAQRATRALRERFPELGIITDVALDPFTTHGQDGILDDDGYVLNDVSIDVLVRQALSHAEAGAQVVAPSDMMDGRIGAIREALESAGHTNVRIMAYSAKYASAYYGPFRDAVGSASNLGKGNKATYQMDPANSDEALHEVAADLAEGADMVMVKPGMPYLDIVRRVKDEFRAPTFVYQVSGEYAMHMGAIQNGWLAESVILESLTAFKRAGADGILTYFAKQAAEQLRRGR

[2] = target: Delta-aminolevulinic acid dehydratase (Yersinia enterocolitica W22703) (UniProt F4MUJ9); assay: Inhibition of Yersinia enterocolitica recombinant PBGS expressed in Escherichia coli using 5-ALA as substrate at 50 to 200 uM at pH 7 to 8.5 by buffer scan assay
Sequence of Delta-aminolevulinic acid dehydratase (Yersinia enterocolitica W22703) (F4MUJ9 as listed by the source): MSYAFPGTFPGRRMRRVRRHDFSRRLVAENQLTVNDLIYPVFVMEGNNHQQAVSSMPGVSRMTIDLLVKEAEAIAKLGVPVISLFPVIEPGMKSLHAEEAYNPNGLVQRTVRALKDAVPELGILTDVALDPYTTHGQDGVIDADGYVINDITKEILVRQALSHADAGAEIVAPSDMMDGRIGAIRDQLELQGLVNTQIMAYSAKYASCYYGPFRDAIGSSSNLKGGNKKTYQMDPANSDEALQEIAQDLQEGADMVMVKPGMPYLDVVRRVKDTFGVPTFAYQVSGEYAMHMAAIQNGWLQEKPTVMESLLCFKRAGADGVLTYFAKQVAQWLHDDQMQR

[3] = target: T1, Delta-aminolevulinic acid dehydratase (Pseudomonas aeruginosa (strain ATCC 15692 / PAO1 / 1C / PRS 101 / LMG12228), UniProt Q59643); assay: Inhibition of Pseudomonas aeruginosa PAO1 recombinant PBGS using 5-ALA as substrate
T1 sequence (Q59643 whole entry): as the sequence (Q59643 whole entry) above
How it was run: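 Turnover kept at or below 30%. Porphobilinogen measured with Ehrlich's reagent. IC50 by variable-slope fit of activity normalized to DMSO control.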

[4] = target: Delta-aminolevulinic acid dehydratase (Pseudomonas aeruginosa (strain ATCC 15692 / PAO1 / 1C / PRS 101 / LMG12228)) (UniProt Q59643); assay: Inhibition of Pseudomonas aeruginosa PAO1 recombinant PBGS using 0.2 mM 5-ALA as substrate at 10 to 10000 uM at pH 7.5 by buffer scan assay in presence of 1 mM MgCl2
[5] = target: Delta-aminolevulinic acid dehydratase (Pseudomonas aeruginosa (strain ATCC 15692 / PAO1 / 1C / PRS 101 / LMG12228)) (UniProt Q59643); assay: Binding affinity to Pseudomonas aeruginosa PAO1 recombinant PBGS at 100 to 500 uM by thermal shift assay in presence of KCl
[6] = target: Delta-aminolevulinic acid dehydratase (Pseudomonas aeruginosa (strain ATCC 15692 / PAO1 / 1C / PRS 101 / LMG12228)) (UniProt Q59643); assay: Binding affinity to Pseudomonas aeruginosa PAO1 recombinant PBGS at 100 to 500 uM by thermal shift assay
[7] = target: Delta-aminolevulinic acid dehydratase (Pseudomonas aeruginosa (strain ATCC 15692 / PAO1 / 1C / PRS 101 / LMG12228)) (UniProt Q59643); assay: Inhibition of Pseudomonas aeruginosa PAO1 recombinant PBGS using 0.2 mM 5-ALA as substrate assessed as reduction in Vmax at 50 to 200 uM at pH 7.5 by Michaelis-Menten plot analysis in presence of MgCl2
How it was run: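 PaPBGS under "standard inhibitory" conditions (100 mM Tris-HCl pH 7.5, 1 mM MgCl2, no KCl). 5-ALA varied for substrate-response curves at several wALADin1 levels; KM and VMAX derived from the fits. Incubation at 36 °C.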

[8] = target: T2, Delta-aminolevulinic acid dehydratase, chloroplastic (Pisum sativum) (UniProt P30124); assay: Inhibition of Pisum sativum PBGS using 5-ALA as substrate at 8 to 2000 uM after 30 mins by nondenaturing PAGE analysis; conditions: Lathyrus oleraceus
T2 sequence (whole entry): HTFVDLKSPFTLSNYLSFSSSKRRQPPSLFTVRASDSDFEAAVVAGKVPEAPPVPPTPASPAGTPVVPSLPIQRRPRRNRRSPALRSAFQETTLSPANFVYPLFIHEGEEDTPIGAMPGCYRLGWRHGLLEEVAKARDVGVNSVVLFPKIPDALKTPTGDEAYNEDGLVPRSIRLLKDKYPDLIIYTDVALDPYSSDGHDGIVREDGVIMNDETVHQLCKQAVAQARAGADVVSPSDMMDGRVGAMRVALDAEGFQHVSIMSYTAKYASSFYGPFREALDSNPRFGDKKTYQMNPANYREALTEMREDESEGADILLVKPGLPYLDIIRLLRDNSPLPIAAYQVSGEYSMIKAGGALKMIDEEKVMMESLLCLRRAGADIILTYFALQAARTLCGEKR

[9] = target: Delta-aminolevulinic acid dehydratase (Pseudomonas aeruginosa (strain ATCC 15692 / PAO1 / 1C / PRS 101 / LMG12228)) (UniProt Q59643); assay: Stimulation of Pseudomonas aeruginosa PAO1 recombinant PBGS assessed as stabilization of octameric form at 250 uM at pH 7 to 8.5 by nondenaturing PAGE analysis in presence of Mg2+ and K+
[10] = target: T3, Delta-aminolevulinic acid dehydratase (Escherichia coli (strain K12)) (UniProt P0ACB2); assay: Stimulation of Escherichia coli recombinant PBGS using 5-ALA as substrate at 10 to 1000 uM at pH 8 in presence of MgCl2 and KCl
T3 sequence (whole entry): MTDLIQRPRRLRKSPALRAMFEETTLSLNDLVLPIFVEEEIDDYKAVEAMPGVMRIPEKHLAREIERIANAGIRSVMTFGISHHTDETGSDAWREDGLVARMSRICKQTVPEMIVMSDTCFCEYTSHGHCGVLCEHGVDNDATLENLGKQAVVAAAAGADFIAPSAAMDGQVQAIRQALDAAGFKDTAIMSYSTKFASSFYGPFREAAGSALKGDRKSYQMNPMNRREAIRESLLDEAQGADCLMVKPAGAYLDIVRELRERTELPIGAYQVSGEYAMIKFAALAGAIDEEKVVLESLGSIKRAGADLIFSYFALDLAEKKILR

[11] = target: T4, Delta-aminolevulinic acid dehydratase (Wolbachia sp. subsp. Brugia malayi (strain TRS), UniProt Q5GSR3); assay: Inhibition of C-terminal His-tagged Wolbachia PBGS using 5-ALA as substrate
T4 sequence (Q5GSR3 whole entry): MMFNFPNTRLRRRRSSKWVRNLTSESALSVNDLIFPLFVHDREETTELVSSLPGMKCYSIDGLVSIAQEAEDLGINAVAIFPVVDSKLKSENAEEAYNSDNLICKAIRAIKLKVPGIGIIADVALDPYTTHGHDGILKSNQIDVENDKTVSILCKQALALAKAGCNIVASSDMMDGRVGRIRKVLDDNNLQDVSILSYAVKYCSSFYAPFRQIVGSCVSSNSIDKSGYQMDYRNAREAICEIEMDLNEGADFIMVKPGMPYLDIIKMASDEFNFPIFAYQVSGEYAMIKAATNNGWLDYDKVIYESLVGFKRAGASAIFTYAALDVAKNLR

[12] = target: T1, Delta-aminolevulinic acid dehydratase; assay: Stimulation of Pseudomonas aeruginosa PAO1 recombinant PBGS using 5-ALA as substrate
How it was run: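 His-tagged PaPBGS at 150 nM subunit in 100 mM Tris-HCl pH 8.0 with 1 mM MgCl2, 100 mM KCl and 0.2 mM 5-ALA, 10 min at 36 °C, with turnover at most 30%. Porphobilinogen read with Ehrlich's reagent. Activity normalized to 6.7% DMSO control as 100%. EC50 from variable-slope agonist fit.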

Toxoplasma gondii = assay: Stimulation of Toxoplasma gondii recombinant PBGS using 5-ALA as substrate relative to control
How it was run: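 Recombinant T. gondii PBGS (hemB in pET-21b, expressed in BL21 E. coli) at 250 nM subunit in 100 mM Tris-HCl pH 8.0, 1 mM MgCl2, 5 mM DTT, with 200 μM 5-ALA, 20 min at 36 °C. Porphobilinogen was read with Ehrlich's reagent, and turnover was kept at or below 30%.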

[13] = target: T5, Delta-aminolevulinic acid dehydratase (Wolbachia sp. subsp. Brugia malayi (strain TRS)) (UniProt Q5GSR3); conditions: 25 to 2500 uM
T5 sequence (whole entry): T4 sequence (Q5GSR3 whole entry)

Q: `O=C(O)c1ccc2c(c1)nc(CCNC(=O)c1cccs1)n2Cc1cccc(C(F)(F)F)c1` was tested. Which inhibition [1] did it give?
A: Active

Q: What about the inhibition [2] of the same compound?
A: Active

Q: What about the IC50 [3] of the same compound?
A: 79 µM

Q: And the inhibition [4]?
A: Active

Q: What about the Activity [5] of the same compound?
A: Active

Q: What about the Activity [6] of the same compound?
A: Active

Q: What about the inhibition [7] of the same compound?
A: Active

Q: And the inhibition [8]?
A: Active

Q: What about the Activity [9] of the same compound?
A: Active

Q: And the Activity [10]?
A: Active

Q: What about the IC50 [11] of the same compound?
A: 11.1 µM

Q: And the EC50 [12]?
A: 69 µM

Q: What about the Smax (Toxoplasma gondii) of the same compound?
A: 128%

Q: And the inhibition [13]?
A: inactive
